≈ marks a conversion by molar mass, not a printed value. Calls of active or inactive are those of the source.

Broadly, the MIC is the smallest concentration in the dilution series that meets the test's criterion for growth inhibition. A high value points to a less susceptible organism. As usually defined, the IC50 is the concentration needed to halve the response being measured. The low end stands for higher potency, the high end for lower potency.

Assay [1] deals with Mycobacterium tuberculosis. The experiment in a line: Antimycobacterial activity against Mycobacterium tuberculosis H37Rv. Format: functional. A digest of the protocol:
(§1)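 MIC determined by agar dilution, following the NCCLS-recommended approach, in duplicate. Strains were M. tuberculosis H37Rv and a multidrug-resistant M. tuberculosis. Concentrations were tested up to 25 µg/mL.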

Assay [2] deals with Vero. The experiment in a line: Cytotoxicity against Vero cell line. Format: functional, cell-based. The following applies: Chlorocebus sabaeus.
Assay [3] has as its system Mycobacterium tuberculosis. The experiment in a line: Antimycobacterial activity against Mycobacterium tuberculosis H37Rv at 25 ug/ml. Format: functional, organism-based. A digest of the protocol:
as §1

Assay [4] has as its system Vero. As to the kind of experiment: Selectivity index, IC50 for Vero cell line/ MIC for Mycobacterium tuberculosis H37Rv. Format: functional. A digest of the protocol:
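Vero cells were exposed to compound at 62.5 µg/mL for 72 h. Viability was read by MTT conversion to formazan. Selectivity index is the Vero IC50 divided by the agar-dilution MIC against the listed strain.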

For assay [5], the system named is Mycobacterium tuberculosis. The experiment in a line: Activity against Mycobacterium tuberculosis H37Rv infected in CD1 mouse assessed as decrease in bacterial load relative to control in lung at 50 mg/kg, ip. Format: functional. The note with it: route intraperitoneal. The method, boiled down: (§2)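 Female CD-1 mice, 6 weeks old, infected intravenously via the caudal vein with about 10⁷ viable M. tuberculosis ATCC 35801. Intraperitoneal treatment for 10 days after inoculation.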

In assay [6] the test system is Mycobacterium tuberculosis. The experiment in a line: Activity against Mycobacterium tuberculosis H37Rv infected in CD1 mouse assessed as decrease in bacterial load relative to control in spleen at 50 mg/kg, ip. Format: functional. The following applies: route intraperitoneal. A digest of the protocol: as §2
Assay [7] concerns Mycobacterium tuberculosis. The experiment in a line: Activity against Mycobacterium tuberculosis H37Rv infected in CD1 mouse assessed as decrease in bacterial load relative to control in lung at 25 mg/kg, ip. The following applies: route intraperitoneal. Format: functional. The method, boiled down: as §2
The subject of assay [8] is Mycobacterium tuberculosis. The experiment in a line: Activity against Mycobacterium tuberculosis H37Rv infected in CD1 mouse assessed as decrease in bacterial load relative to control in spleen at 25 mg/kg, ip. The following applies: route intraperitoneal. Format: functional. A digest of the protocol:
as §2

In assay [1], `C/C(=N\N=C(/S)Nc1ncc(C2CCC2)o1)c1ccccc1` yielded an MIC of 3.12 µg/mL (≈ 9.92 µM). Turning to `C/C(=N\N=C(/S)Nc1ncc(C2CCC2)o1)c1ccc(N)cc1`, in the assay on Vero [2], 62.5 µg/mL (≈ 190 µM) corresponded to half-maximal inhibition (IC50). The compound also yielded an MIC in assay [1] of 0.78 µg/mL (≈ 2.37 µM). Taken in the same sequence, the figures for `O=[N+]([O-])c1ccc(/C=N/N=C(\S)Nc2ncc(C3CCC3)o2)cc1` were less than 62.5 µg/mL and 0.39 µg/mL (≈ 1.13 µM).

The compound `C/C(=N\N=C(/S)Nc1ncc(C2CCC2)o1)c1ccccc1O` had an MIC in assay [1] of 3.12 µg/mL (≈ 9.44 µM). `CO[C@H]1/C=C/O[C@@]2(C)Oc3c(C)c(O)c4c(O)c(c(/C=N/N5CCN(C)CC5)c(O)c4c3C2=O)NC(=O)/C(C)=C\C=C\[C@H](C)[C@H](O)[C@@H](C)[C@@H](O)[C@@H](C)[C@H](OC(C)=O)[C@@H]1C` [RIFAMPIN]: the half-inhibitory concentration (IC50) in the assay on Vero [2] was more than 62.5 µg/mL. Also, in assay [1], the MIC was determined as 0.1 µg/mL (≈ 0.122 µM). For `N/N=C(\S)Nc1ncc(C2CCC2)o1`, in assay [3], the result was inactive. Take `C/C(=N\N=C(/S)Nc1ncc(C2CCC2)o1)c1ccc(O)cc1`: the MIC in assay [1] is 3.12 µg/mL (≈ 9.44 µM). Still for that read-out and setting: the same measure for `S=C(NN=C(Cc1ccccc1)Cc1ccccc1)Nc1ncc(C2CCC2)o1`: 6.25 µg/mL (≈ 15.4 µM). As to `S=C(NN=C(c1ccccc1)c1ccccc1)Nc1ncc(C2CCC2)o1`, the IC50 in the assay with Vero [2] was more than 62.5 µg/mL. The compound also yielded a Selectivity index in the assay on Vero [4] of more than 1250. The compound also came in with an MIC in assay [1] of 0.1 µg/mL (≈ 0.266 µM). In the case of `S=C(N/N=C/c1ccc(Cl)cc1)Nc1ncc(C2CCC2)o1`, inhibition of growth in assay [1] (MIC) required 1.56 µg/mL (≈ 4.66 µM). As to `C/C(=N\N=C(/S)Nc1ncc(C2CCC2)o1)c1ccc([N+](=O)[O-])cc1`, the 50% inhibitory concentration (IC50) with Vero [2] worked out at 62.5 µg/mL (≈ 174 µM). In assay [1], the lowest concentration to inhibit growth (MIC) was 0.2 µg/mL (≈ 0.556 µM). Regarding `C/C(=N\N=C(/S)Nc1ncc(C2CCC2)o1)c1ccc(C)cc1`, 0.78 µg/mL (≈ 2.37 µM) was the least that counted as inhibitory in assay [1] (MIC). The same measure, in the same setting: the figure for `O=[N+]([O-])c1ccccc1/C=N/N=C(\S)Nc1ncc(C2CCC2)o1` is 0.78 µg/mL (≈ 2.26 µM). `S=C(N/N=C(\c1ccccc1)c1ccc(Br)cc1)Nc1ncc(C2CCC2)o1`: the values for the Log10 cfu in assay [5] and in assay [6] were 5.78 and 5.12, respectively. Besides, the IC50 with Vero [2] is more than 62.5 µg/mL. The compound also gave an MIC in assay [1] of 0.05 µg/mL (≈ 0.11 µM).

For the compound `COc1c(N2CCNC(C)C2)c(F)cc2c(=O)c(C(=O)O)cn(C3CC3)c12` (stereo not drawn) [GATIFLOXACIN], the Log10 cfu in assay [5] came out at 6.02; in assay [6], 6.24. The IC50 with Vero [2] is more than 62.5 µg/mL. Further, in assay [1], the MIC is 0.2 µg/mL (≈ 0.533 µM).

For `CC[C@@H](CO)NCCN[C@@H](CC)CO` [ETHAMBUTOL], the IC50 with Vero [2] was more than 62.5 µg/mL. In assay [1], this compound gave an MIC of 1.56 µg/mL (≈ 7.64 µM). In turn, `Oc1[nH]c2ccccc2c1/N=N/C(S)=N/c1ncc(C2CCC2)o1` came in with an MIC in assay [1] of 25 µg/mL (≈ 73.2 µM). Consider `O=[N+]([O-])c1cccc(/C=N/N=C(\S)Nc2ncc(C3CCC3)o2)c1`, for which the IC50 with Vero [2] is less than 62.5 µg/mL. The compound also gave an MIC in assay [1] of 0.78 µg/mL (≈ 2.26 µM). For `CN(C)c1ccc(/C=N/N=C(\S)Nc2ncc(C3CCC3)o2)cc1`, the MIC in assay [1] turned out to be 3.12 µg/mL (≈ 9.08 µM). Still for that read-out and setting: the figure for `Oc1ccccc1/C=N/N=C(\S)Nc1ncc(C2CCC2)o1` is 6.25 µg/mL (≈ 19.8 µM).

With `NNC(=O)c1ccncc1` [ISONIAZID], the Log10 cfu in assay [7] stood at 5.12; in assay [8], 4.11. This compound showed a half-maximal inhibitory concentration (IC50) in the assay on Vero [2] of more than 62.5 µg/mL. In addition, the MIC in assay [1] was found to be 0.05 µg/mL (≈ 0.365 µM).

For the compound `COc1cc(/C=N/N=C(\S)Nc2ncc(C3CCC3)o2)ccc1O`, the MIC in assay [1] was found to be 12.5 µg/mL (≈ 36.1 µM).

On to `COc1ccc(/C=N/N=C(\S)Nc2ncc(C3CCC3)o2)cc1`, for which the MIC in assay [1] was 6.25 µg/mL (≈ 18.9 µM). Still for that read-out and setting: the same measure for `Oc1[nH]c2ccc(F)cc2c1/N=N/C(S)=N/c1ncc(C2CCC2)o1`: 12.5 µg/mL (≈ 34.8 µM). In the assay with Vero [2], `Cc1ccc(/C=N/N=C(\S)Nc2ncc(C3CCC3)o2)cc1` registered an IC50 of less than 62.5 µg/mL. The compound also had an MIC in assay [1] of 3.12 µg/mL (≈ 9.92 µM).

Source of the values: ChEMBL document CHEMBL1148530, “Discovery of new antitubercular oxazolyl thiosemicarbazones” (J Med Chem, 2006).
